Bioassay records deposited in PubChem BioAssay by The Scripps Research Institute Molecular Screening Center.
This is a sample that favours compounds with a hit; in the whole collection about 1.9% have one here.
TbMetRS inhib: T. brucei MetRS inhibitors, primary screen, biochemical, luminescence | inhibition, % at 11.9 µM | purified T. brucei MetRS, ATP depletion, Kinase-Glo luminescence | methionyl-tRNA synthetase (Trypanosoma brucei brucei) | hit rate 0.4% among 360,000 | AID 624268, 2012;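 active = inhibition above a per-plate cutoff of the control wells' mean inhibition plus 3 SD, cut at about 5.5% in these data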;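 also: 0% = DMSO wells median and 100% = median of wells with control inhibitor compound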
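System: purified T. brucei MetRS enzyme / Detection: Kinase-Glo luciferase luminescence reporting remaining unconsumed ATP / Medium: HEPES buffer with MgCl2, KCl, DTT, spermine, BSA, pyrophosphatase / Replication: singlicate, one well per compound / Evaluation: percent inhibition relative to median high and low control wells / Schedule: 2 h aminoacylation at 25 °C after 15 min preincubation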
sPLA2-III inh: human group III sPLA2 inhibitors, primary screen, biochemical, QFRET, BODIPY PC-A2 liposome substrate | Group 3 secretory phospholipase A2 (Homo sapiens), Q9NZ20 | inhibition, % at 12.2 µM | QFRET BODIPY PC-A2 liposome hydrolysis, fluorescence | hit rate 0.56% among 370,000 | AID 743126, 2013;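 active = inhibition above mean plus 3 SD of compounds lying within the high and low control bounds, cut at about 19% in these data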;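 also: 0% = median of test compound wells and 100% = no enzyme DMSO wells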
PLCg1 inh: PLC-gamma1 enzyme inhibitors, primary screen, biochemical, fluorescence, purified enzyme; 1-phosphatidylinositol 4,5-bisphosphate phosphodiesterase gamma-1 (Homo sapiens), P19174; fluorogenic substrate; inhibition, % at 12.2 µM; hit rate 0.84% among 370,000
PLC-beta3 inh: human PLC-beta3 inhibitors, primary screen, biochemical, fluorescence | Purified PLC-beta3, fluorogenic substrate | AID 720704, 2013 | inhibition, % at 12.2 µM | hit rate 0.18% among 370,000; in the data active = inhibition above about 11%;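 also: 0% = median of compound wells on plate and 100% = full blocker control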
PLCgamma1 ctr: PLC-gamma1 enzyme inhibitors, counter-screen for PLC-beta3 inhibitor project, biochemical, fluorescence. shares compounds with PLCg1 inh. purified PLC-gamma1, fluorogenic substrate. inhibition, % at 12.3 µM. hit rate 3.1% among 3,300
PLCbeta3 conf: PLC-beta3 inhibitor confirmation, biochemical, fluorescence, purified enzyme. shares compounds with PLCg1 inh. fluorogenic substrate fluorescence. inhibition, % at 12.3 µM. hit rate 1% among 3,300. AID 743261, 2014; in the data active = inhibition above about 11%
* marks the source's active call; other numbers are inactive results; i = inactive; x = no result shown. Rule as the data show it, unless noted: active = inhibition above about 9.5%; inactive = the rest.

SMILES	TbMetRS inhib	sPLA2-III inh	PLCg1 inh	PLC-beta3 inh	PLCgamma1 ctr	PLCbeta3 conf
Cc1cc(Nc2cccc(Cl)c2Cl)n2ncnc2n1	-1.1	-2.7	13.2*	-1.4	-7.3	-2.9
COC1OC2COC(c3ccccc3)OC2C(OC(=O)c2ccccc2)C1OC(=O)c1ccccc1 (stereo not given)	0.0	-12.6	5.0	3.7	x	x
CCOC(=O)CC1C(=O)NCCN1C(=O)c1ccc(Cl)cc1Cl (stereo not given)	-0.1	3.2	16.6*	2.0	-1.9	0.6
O=C(CNC(=O)C1COc2ccccc2O1)N/N=C\c1cccc(O)c1 (stereo not given)	3.9	-2.6	-4.0	-1.7	x	x
CN1C(=O)[C@@]2(O[C@H]3[C@H]4C=C[C@@H]([C@H]5C(=O)N(Cc6ccccc6)C(=O)[C@@H]45)N3C3=C2C(=O)CC3)c2ccccc21	x	7.3	2.6	14.0*	-2.2	2.4
COC(=O)c1sc(-c2ccc(Cl)cc2)cc1NC(=O)/C=C/C(=O)O	0.7	-3.6	-8.7	-21.7	x	x
CC1CC(C)CN(C(=O)COC(=O)COc2ccccc2C#N)C1 (stereo not given)	0.3	0.5	12.7*	0.9	-6.2	-1.6
C/C(=N\NC(=O)c1ccccc1O)C1C(=O)c2ccccc2C1=O	0.1	-10.4	-6.5	-9.7	x	x
CCN(CC(=O)Nc1c(F)cccc1F)C(=O)Cn1[nH]c(=O)c2ccccc2c1=O	-0.5	7.4	5.5	-5.7	x	x
CCOC(=O)/C(C#N)=C1/C=CN(c2ccc(C)cc2)C=N1	-0.1	0.9	13.3*	11.5*	-5.0	0.7
Clc1ccc(CNCC2CCCO2)c(Cl)c1 (stereo not given)	0.2	3.8	10.5*	-1.1	-0.4	1.5
CSc1nn(CCC#N)c(=O)[nH]c1=O	x	13.3	-1.1	5.1	x	x
O=C(CCCC1=NS(=O)(=O)c2ccccc2N1)NCCc1ccc(Cl)cc1	1.9	-1.0	1.8	-6.7	x	x
COc1ccccc1CN[C@@H]1CC[C@@]23CCCN2C(=O)CCC[C@H]3C1	x	7.9	0.0	0.9	x	x
COCC1CCN(C(=O)c2ccc(OC3CCN(Cc4ccccn4)CC3)cc2)C1 (stereo not given)	-0.4	13.5	1.9	-5.1	x	x
COc1ccccc1COC(=O)c1cccc(S(=O)(=O)N2CCCC2)c1	-0.4	-19.8	10.3*	11.1*	10.8*	14.2*
O=C1[C@@H](C2CC2)[C@@H]2c3ccccc3C=NN2[C@@H]2c3ccccc3C=NN12	x	8.4	4.0	-5.8	x	x
COC(=O)[C@]12C[C@H](CC(=O)NCCCCc3ccccc3)C(=O)N(Cc3ccc4c(c3)OCO4)C1=C[C@H](COCc1ccccc1)O[C@@H]2C	x	-21.6	1.7	-0.5	x	x
O=S(=O)(Cc1ccc(Cl)cc1)C1CCCCC1O (stereo not given)	-0.2	-5.1	11.2*	4.5	-4.3	-0.7
CC(=O)N=c1sc(C(C)(C)C)c(C)n1C	-0.8	6.0	9.8*	0.9	-2.5	-4.2
CCC(C)(O)C(=O)N[C@H]1CCCN1C(=O)/C=C/c1ccccc1 (stereo not given in full)	-0.3	11.8	10.6*	4.4	-8.1	-22.9
N#Cc1cccc(NC(=O)O[C@@H]2CC[C@@]34CCCN3C(=O)CCC[C@H]4C2)c1	x	0.7	-2.0	2.8	x	x
O=C(c1ccc(Cl)cc1)N1CCCOC1	-0.7	7.0	16.2*	12.6*	3.8	1.6
CC(=O)Nc1cccc(C(=O)OC(C)C(=O)NCc2ccc3c(c2)OCO3)c1 (stereo not given)	-0.1	13.5	9.9*	-8.1	4.4	5.9
NCCCC[C@@H]1NC(=O)[C@H](CCC(=O)O)NC(=O)c2cc([N+](=O)[O-])cc(I)c2OCC[C@@H](C(N)=O)NC1=O	0.0	x	x	x	x	x
SMILES	TbMetRS inhib	sPLA2-III inh	PLCg1 inh	PLC-beta3 inh	PLCgamma1 ctr	PLCbeta3 conf
O=C(O)c1ccc(Nc2ncnc3ccccc23)cc1	3.2	0.3	-14.5	-17.8	x	x
Cc1ccc(Nc2cc(C)nc3ncnn23)c(Cl)c1	-1.2	-3.6	2.0	-0.9	x	x
COc1ccc(CN(CCN2CCOCC2)C(=O)c2cc(F)ccc2F)cc1OC	x	1.3	2.3	3.1	x	x
COCCNC(=O)c1c(N)[nH]c(C(=O)c2ccc(Br)cc2)c1-c1ccc(Br)cc1	x	0.2	1.7	2.8	x	x
CC(=O)Nc1cccc(NC(=O)c2cc3ccccc3o2)c1	-0.3	-0.4	9.7*	3.1	-7.0	-3.0
NS(=O)(=O)c1ccc(N/N=C/c2ccc(O)cc2O)c([N+](=O)[O-])c1	-0.3	-6.7	10.0*	3.2	12.0*	12.8*
O=S1(=O)c2c(cccc2N2CC[C@@H](O)C2)OCCCN1C1CC1	x	1.6	-0.7	-0.2	x	x
C=CCC[C@@H](Cc1ccc(F)cc1)C(=O)OC[C@@H](NC(=O)[C@@H](CC=C)CC(=O)N[C@H](CO)Cc1ccccc1)C(C)(C)C	-0.5	-27.7	10.7*	8.5	-3.8	4.5
Cc1[nH][nH]c(=O)c1C(c1ccc(-c2ccc(F)cc2)o1)c1c(C)[nH][nH]c1=O	0.8	-19.1	10.6*	3.3	-5.3	-1.3
C[C@H](O)[C@@H]1CN2CCc3c([nH]c4cccc(-c5ccc6c(c5)OCO6)c34)[C@@H]2C[C@@H]1N(C)C(=O)c1ccco1	x	-10.2	-72.7	-97.7	x	x
Cc1cc(C)c(S(=O)(=O)N2CCN(C(=O)c3ccc(-n4cncn4)c([N+](=O)[O-])c3)CC2)c(C)c1	0.9	-3.8	2.1	-11.7	x	x
O=C(/C=C/c1cccs1)Nc1ccc([N+](=O)[O-])cc1	-0.3	-3.4	12.3*	4.9	5.3	5.8
COc1cccc(NC(=O)C(C)N2C(=O)c3ccccc3C2=O)c1 (stereo not given)	-1.1	-0.2	0.8	-3.3	x	x
Cc1ccc2c(c1)NC(=O)C(CC(=O)NCCCN1CCN(c3cc(Cl)ccc3C)CC1)O2 (stereo not given)	-0.9	-18.3	9.5*	5.5	-17.3	-10.8
Cn1nc(C(C)(C)C)cc1C(=O)NCC1CCN(C(=O)C(=O)c2cc3ccccc3o2)CC1	x	-4.5	0.5	-0.9	x	x
CCn1cc(Br)c(C(=O)NCc2ccco2)n1	-1.5	-1.3	10.2*	9.3	-6.8	-3.1
COC(=O)c1sccc1NC(=O)CN(C)NS(=O)(=O)c1ccc(F)cc1	-0.2	4.6	12.1*	4.3	-6.5	0.3
C=CCC[C@@H](Cc1ccc(F)cc1)C(=O)OC[C@H](Cc1c[nH]c2ccccc12)NC(=O)[C@@H](CC=C)CC(=O)N[C@@H](CO)Cc1ccccc1	-0.2	-89.4	10.1*	6.2	-6.5	-3.7
